We go through nine compounds from ChEMBL document CHEMBL1671778, “Synthesis and serotonin transporter activity of 1,3-bis(aryl)-2-nitro-1-propenes as a new class of anticancer agents” (Bioorg Med Chem, 2011).

For assay [1], the system named is SH-SY5Y. The assay can be described thus: Antiproliferative activity against human SH-SY5Y cells after 24 hrs Alamar blue assay. It is filed as functional, cell-based. An outline of the steps:
(§1)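 Alamar Blue viability: 1-5x10^4 cells/well treated 24 h, then Alamar Blue (pre-warmed) 4-6 h at 37 °C in the dark. Fluorescence read at 590 nm (excitation 544 nm), background of medium plus dye subtracted, untreated cells = 100% viability. Miconazole 10 µM as cell-death control. Range 1 µM-1 mM, triplicate on two independent days. pEC50 from non-linear sigmoidal regression.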
(Alamar Blue is a resazurin reagent that responds to reducing activity.)

The nature of assay [2]: Antiproliferative activity against human chemosensitive MUTU-I cells after 24 hrs Alamar blue assay. It is filed as functional, cell-based. The essentials:
as §1

The subject of assay [3] is DG-75. The assay can be described thus: Antiproliferative activity against human DG75 cells after 24 hrs Alamar blue assay. Format: functional, cell-based. The conditions noted are these: DG-75, 24 h. The essentials:
as §1

Assay [4] deals with SH-SY5Y. As to the kind of experiment: Cytotoxicity against human SH-SY5Y cells expressing human SERT assessed as decrease in cell viability after 48 hrs neutral red dye assay. It is filed as functional, cell-based.
Assay [5] relates to DG-75. As to the kind of experiment: Cytotoxicity against human chemoresistant DG75 cells expressing SERT assessed as decrease in cell viability 10 or 50 uM after 72 hrs Alamar blue assay. Format: functional, cell-based. The conditions noted are these: DG-75, 72 h. An outline of the steps:
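1-5x10^4 cells/200 µl given 10 or 50 µM for 24 h (MUTU-I, MDA-MB231, PBMC) or […]. Alamar Blue at 37 °C in the dark 4-6 h, then fluorescence read with 544/590 nm. Media-only background subtracted; untreated cells set as 100% viability. Mean of six points (triplicate, two independent days). PBMCs from a healthy donor, isolated by ficoll density separation.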

For assay [6], the system named is HEK293. As to the kind of experiment: Cytotoxicity against human HEK293 cells assessed as decrease in cell viability after 48 hrs neutral red dye assay. It is filed as functional, cell-based. The conditions noted are these: HEK293, 48 h. The essentials: (§2)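 5x10^4 cells/well grown to sub-confluence (24-36 h), then exposed to compound 48 h. Neutral red dye 3+1 h, solubilised in 50% ethanol/1% acetic acid, absorbance 540 nm (690 nm background). Viability as percent of vehicle-treated cells; pEC50 by non-linear sigmoidal regression over 4 concentrations, triplicate on two independent days. Controls 30 mM sodium azide, 2% Triton-X. HEK293-hSERT cells kept in Geneticin, used up to 30 passages.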

For assay [7], the system named is HEK293. The assay can be described thus: Cytotoxicity against human HEK293 cells expressing human SERT assessed as decrease in cell viability after 48 hrs neutral red dye assay. It is filed as functional, cell-based. The conditions noted are these: HEK293, 48 h. The essentials: as §2
Assay [8] has as its target T1, Sodium-dependent serotonin transporter (Homo sapiens, UniProt P31645). The conditions noted are these: HEK293, at 100 µM.
Target sequence in this assay (P31645 whole entry, looked up): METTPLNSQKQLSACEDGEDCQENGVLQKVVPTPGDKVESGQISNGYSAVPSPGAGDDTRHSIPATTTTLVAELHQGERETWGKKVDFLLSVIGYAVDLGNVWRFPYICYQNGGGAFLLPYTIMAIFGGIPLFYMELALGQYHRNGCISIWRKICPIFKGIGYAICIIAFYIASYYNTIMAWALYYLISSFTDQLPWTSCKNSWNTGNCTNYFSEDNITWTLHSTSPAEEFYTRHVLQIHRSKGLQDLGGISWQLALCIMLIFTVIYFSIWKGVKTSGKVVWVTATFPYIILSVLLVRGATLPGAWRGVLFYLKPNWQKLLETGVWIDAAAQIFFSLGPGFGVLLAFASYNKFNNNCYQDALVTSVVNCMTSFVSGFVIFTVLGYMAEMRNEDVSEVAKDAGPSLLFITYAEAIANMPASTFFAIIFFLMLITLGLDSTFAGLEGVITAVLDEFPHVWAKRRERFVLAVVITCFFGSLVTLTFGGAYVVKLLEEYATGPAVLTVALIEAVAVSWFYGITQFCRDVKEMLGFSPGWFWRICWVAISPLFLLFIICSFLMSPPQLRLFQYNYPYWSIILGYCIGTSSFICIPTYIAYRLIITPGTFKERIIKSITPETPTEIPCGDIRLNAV
The target in assay [9] is T1, Sodium-dependent serotonin transporter. The conditions noted are these: HEK293, at 1 µM.
Target sequence in this assay (P31645 whole entry, looked up): as above
The target is the same in assay [10]. The assay can be described thus: Inhibition of [3H]-serotonin reuptake at human SERT expressed in HEK293 cells after 15 to 20 mins by fluorescence neurotransmitter transporter assay. Format: cell-based.
Target sequence in this assay (P31645 whole entry): as the sequence (P31645 whole entry, looked up) above

The EC50 is the concentration giving half of the maximal effect. As for `CSc1ccc(C/C(=C/c2ccc(Cl)cc2)[N+](=O)[O-])cc1`, the EC50 in the assay on SH-SY5Y [1] was 20 µM; in assay [2], 3.16 µM; with DG-75 [3], 7.94 µM.

The inhibition is how much of the control response was suppressed. A higher inhibition goes with strong suppression. In the case of `COc1ccc(CC(N)Cc2ccc(OC)cc2)cc1`, the EC50 with SH-SY5Y [4] was 0.02 mM; in the assay on SH-SY5Y [1], 20 µM; in the assay with DG-75 [5] it was 20 µM; in the assay on HEK293 [6], 31.6 µM; with HEK293 [7], 25.1 µM; in assay [2], 794 µM. Besides, the EC50 in the assay with DG-75 [3] is 398 µM. The inhibition in assay [8] came to 65%; in [9] it was 11%.

Take `CC(=O)NC(Cc1ccc2c(c1)OCO2)Cc1ccc2c(c1)OCO2`: the EC50 was above 10 mM in the assay with SH-SY5Y [4], 1260 µM with DG-75 [5], 3980 µM with HEK293 [6] and above 10000 µM in the assay with HEK293 [7].

One may read the IC50 as the concentration needed to halve the response being measured. With `CNC(C)Cc1ccc2c(c1)OCO2` (stereo not drawn) [MIDOMAFETAMINE], the half-maximal effective concentration (EC50) in the assay with SH-SY5Y [4] is above 10 mM; with DG-75 [5], 31.6 µM; in the assay on HEK293 [6], 251 µM; in the assay with HEK293 [7], 501 µM. The compound also returned an IC50 in [10] of 1100 nM.

As to `CN(C)CCCC1(c2ccc(F)cc2)OCc2cc(C#N)ccc21` (stereo not drawn) [CITALOPRAM], the 50% effective concentration (EC50) in the assay on SH-SY5Y [4] is 0.0251 mM; in the assay with DG-75 [5], 12.6 µM; in the assay on HEK293 [6], 15.8 µM.

`CC(N)Cc1ccc2c(c1)OCO2` (stereo not drawn) [TENAMFETAMINE]: the EC50 is above 10 mM in the assay with SH-SY5Y [4], 2000 µM in the assay on DG-75 [5], 316 µM with HEK293 [6] and 631 µM with HEK293 [7]. The concentration for half-maximal inhibition (IC50) in assay [10] came to 900 nM.

On to `OC(Cc1ccc2c(c1)OCO2)Cc1ccc2c(c1)OCO2`, for which the concentration giving a half-maximal response (EC50) in the assay on SH-SY5Y [1] was 158 µM; in [2] it was 39.8 µM; with DG-75 [3] it was 126 µM.

For `O=[N+]([O-])/C(=C\c1ccc(Cl)cc1)Cc1ccc(Cl)cc1Cl`, the concentration giving a half-maximal response (EC50) is 25.1 µM in the assay with SH-SY5Y [1], 3.16 µM in assay [2] and 3.16 µM in the assay on DG-75 [3].

As for `CSc1ccc(CC(Cc2ccc(SC)cc2)NC(C)=O)cc1`, the EC50 in the assay on SH-SY5Y [4] was 3.98 mM; in the assay with SH-SY5Y [1] it was 15800 µM; in the assay with DG-75 [5] it was 3980 µM; with HEK293 [7], 39.8 µM; in assay [2], 158 µM; in the assay on DG-75 [3], 398 µM. The inhibition stood at 28% in assay [8] and 0% in [9].
